Laboratory results reported in paper PMC6675461 (Bioorganic & medicinal chemistry, 2009).
Like-named read-outs stand apart in the source and are kept apart here. Each block holds one compound with its values, some of them ahead of it.

Experiments:
[1] = system: three melanoma cell lines (B16-F1, A375, WM-164); assay: SRB assay, average over melanoma cell lines and selectivity vs fibroblast; type: cell-based, human, mouse; details: for Ratio = (IC50 of fibroblast cell)/(the average IC50 of melanoma cell lines): selectivity, fold
DU 145 cells = assay: SRB antiproliferative assay, DU 145 prostate cancer cells; type: cell-based, human; details: read-out: IC50 ± SEM DU 145
Summary of the method: (§1)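 Prostate cancer cells were grown in RPMI1640 with 10% FBS at 37 °C, 5% CO2. Cells were fixed with 10% TCA and stained with 0.4% SRB, and absorbance was read at 540 nm. IC50 came from nonlinear regression of % survival versus concentration.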

LNCaP cells [2] = assay: SRB antiproliferative assay, LNCaP prostate cancer cells; type: cell-based, human; details: 96 h, read-out: IC50 ± SEM LNCaP
Summary of the method: as §1

PPC-1 cells = assay: SRB antiproliferative assay, PPC-1 prostate cancer cells; type: cell-based, human; details: read-out: IC50 ± SEM PPC-1
Summary of the method: as §1

[3] = system: NCI-60 human tumor cell lines; assay: NCI-60 human tumor cell line anticancer drug screen; type: cell-based
A375 cells [4] = assay: Flow cytometric cell cycle analysis, A375; type: cell-based, human; details: A375, tested 1, 5, 10, 20 μM, 48 h
LNCaP cells [5] = assay: Flow cytometric cell cycle analysis, LNCaP; type: cell-based, human; details: tested 1, 5, 10, 20 μM, 48 h
A375 cells [6] = assay: Melanoma colony-formation assay; type: cell-based, human; details: 14 days
Summary of the method: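 A375 cells were plated at colony-forming density (2000 per well) in DMEM with FBS and antibiotic-antimycotic at 37 °C, 5% CO2. Test compound was added at 2, […], with matching DMSO dilution as vehicle control. After 14 days' growth, colonies were stained with 0.1% […] for 30 min, rinsed and counted with an automated colony counter.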

A375 melanoma tumors = assay: A375 melanoma xenograft in athymic nude mice; type: in vivo
PC-3 cells = assay: SRB antiproliferative assay, PC-3 prostate cancer cells; type: cell-based, human; details: read-out: IC50 ± SEM PC-3
RH7777 cells = assay: SRB assay, RH7777 control cells; type: cell-based; details: Homo sapiens, RH7777, 96 h, read-out: IC50 ± SEM RH7777
Summary of the method: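 PC-3 cells were grown in RPMI1640 with 10% FBS, and RH7777 cells in DMEM with 10% FBS, both at 37 °C, 5% CO2. Cells were fixed with 10% TCA, stained with 0.4% SRB and read at 540 nm. IC50 came from nonlinear regression of % survival versus concentration.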

LPA1 = LPA1 (Homo sapiens, UniProt Q92633); assay: FLIPR intracellular calcium mobilization assay, LPA1-transfected Chem-1 cells; type: cell-based; details: for agonist activity on LPA1, in words: top concentration 10 μM, 15% activation of oleoyl-LPA Emax = agonist
Sequence of LPA1 (Q92633 whole entry, species assumed): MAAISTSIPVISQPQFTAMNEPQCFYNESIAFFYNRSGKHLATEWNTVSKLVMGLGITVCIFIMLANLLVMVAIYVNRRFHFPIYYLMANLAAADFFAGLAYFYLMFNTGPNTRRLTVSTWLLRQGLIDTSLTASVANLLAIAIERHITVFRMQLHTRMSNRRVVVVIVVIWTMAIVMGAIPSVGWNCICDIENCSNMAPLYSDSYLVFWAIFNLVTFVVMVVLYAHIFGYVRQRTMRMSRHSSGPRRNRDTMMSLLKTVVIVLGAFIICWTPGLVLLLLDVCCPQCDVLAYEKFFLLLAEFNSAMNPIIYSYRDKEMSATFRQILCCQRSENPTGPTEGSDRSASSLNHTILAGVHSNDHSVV

LPA3 = target: T1, LPA3 (Homo sapiens, UniProt Q9UBY5); assay: FLIPR intracellular calcium mobilization assay, LPA3-transfected Chem-1 cells; type: cell-based; details: for agonist activity on LPA3, in words: top concentration 10 μM, 15% activation of oleoyl-LPA Emax = agonist
T1 sequence (Q9UBY5 1-353): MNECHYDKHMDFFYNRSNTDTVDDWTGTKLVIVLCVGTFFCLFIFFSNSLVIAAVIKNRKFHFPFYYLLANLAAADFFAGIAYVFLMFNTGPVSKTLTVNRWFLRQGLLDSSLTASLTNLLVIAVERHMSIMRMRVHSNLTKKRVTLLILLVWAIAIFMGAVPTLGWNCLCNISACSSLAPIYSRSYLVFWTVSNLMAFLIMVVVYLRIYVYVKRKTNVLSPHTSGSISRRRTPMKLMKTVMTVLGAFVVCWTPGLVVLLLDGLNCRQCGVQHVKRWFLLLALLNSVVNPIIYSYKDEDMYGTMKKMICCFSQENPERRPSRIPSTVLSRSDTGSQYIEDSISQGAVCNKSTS

LPA5 = LPA5 (Homo sapiens, UniProt Q9H1C0); assay: FLIPR intracellular calcium mobilization assay, LPA5-transfected Chem-1 cells; type: cell-based; details: for agonist activity on LPA5, in words: top concentration 10 μM, 15% activation of oleoyl-LPA Emax = agonist
Sequence of LPA5 (Q9H1C0 whole entry, species assumed): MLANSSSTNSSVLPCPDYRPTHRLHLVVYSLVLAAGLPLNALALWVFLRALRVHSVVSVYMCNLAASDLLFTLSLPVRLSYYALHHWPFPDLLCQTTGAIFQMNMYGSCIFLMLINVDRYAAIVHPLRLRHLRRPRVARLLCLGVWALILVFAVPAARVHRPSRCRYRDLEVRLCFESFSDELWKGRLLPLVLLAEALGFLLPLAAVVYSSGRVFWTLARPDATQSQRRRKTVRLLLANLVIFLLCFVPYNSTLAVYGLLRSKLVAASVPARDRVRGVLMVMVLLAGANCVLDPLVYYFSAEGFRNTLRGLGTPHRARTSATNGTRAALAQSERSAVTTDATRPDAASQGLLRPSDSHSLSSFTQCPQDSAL

B16-F1 cells = assay: SRB antiproliferative assay, B16-F1 melanoma cells; type: cell-based, mouse; details: read-out: IC50 ± SEM B16-F1, 48 h, diastereomeric mixtures
Summary of the method: (§2)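 Melanoma lines (human A375, WM-164; mouse B16-F1) and human dermal fibroblasts were grown in DMEM with 5% FBS, 1% antibiotic/antimycotic and bovine insulin (5 μg/mL) at 37 °C, 5% CO2. Diastereomeric mixtures were applied over a wide concentration range for 48 h. Cells were then TCA-fixed (10%), washed, air-dried overnight and SRB-stained, with absorbance read at 560 nm. IC50 (50% growth inhibition versus untreated) was obtained by nonlinear regression.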

A375 cells [7] = assay: SRB antiproliferative assay, A375 melanoma cells; type: cell-based, human; details: read-out: IC50 ± SEM A375; SRB, 48 h, diastereomeric mixtures
Summary of the method: as §2

WM-164 cells = assay: SRB antiproliferative assay, WM-164 melanoma cells; type: cell-based, human; details: read-out: IC50 ± SEM WM-164; SRB, 48 h, diastereomeric mixtures
Summary of the method: as §2

[8] = system: Human dermal fibroblast cells; assay: SRB assay, fibroblast control cells; type: cell-based; details: read-out: IC50 ± SEM Fibroblast, 48 h, control cell line for melanoma
Summary of the method: as §2

[9] = system: four prostate cancer cell lines (DU 145, PC-3, LNCaP, PPC-1); assay: SRB assay, average over prostate cancer cell lines and selectivity vs RH7777; type: cell-based, human; details: for IC50: read-out: Aver. (average IC50 of four prostate cells IC50s), DU 145, PC-3, LNCaP, PPC-1; for Ratio = (IC50 of RH7777 cell)/(average IC50 of prostate cell lines): selectivity, fold
Summary of the method: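 The control line was LPL receptor-negative RH7777 in DMEM/10% FBS. The prostate IC50s were averaged. Selectivity = IC50 in RH7777 divided by the average tumor-cell IC50.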

[10] = Fibroblast, read-out: Aver. (average IC50 of three melanoma cells IC50s)
[11] = against oleoyl-LPA at EC80, top concentration 10 μM
[12] = read-out: Aver. (average IC50 of three melanoma cells IC50s), B16-F1, A375, WM-164

Compound: CCCCCCCCCCCCCCCCNC(=O)[C@@H]1CSC(c2ccc(NC(C)=O)cc2)N1 (mixture of isomers) [Compound 1b, (2RS,4R)-2-(4-Acetylamino-phenyl)-thiazolidine-4-carboxylic acid hexadecylamide]
IC50 [1, 10]: 1800 nM
IC50 ([1]; Fibroblast, read-out: IC50 range over melanoma cell lines): 700 to 2100 nM
IC50 (DU 145 cells; Homo sapiens, DU-145, 96 h): 1700 ± 100 nM
IC50 (LNCaP cells [2]; Homo sapiens, LNCaP): 1000 ± 100 nM
IC50 (PPC-1 cells; Homo sapiens, PPC-1, 96 h): 400 ± 100 nM
GI50 ([3]; read-out: GI50 melanoma): 130 to 1480 nM
GI50 ([3]; read-out: GI50 prostate cancer): 170 to 270 nM
GI50 ([3]; read-out: GI50 range, all nine types of cancer cells): 120 to 10900 nM
concentration at which accumulation of cells in sub-G1 phase became apparent (A375 cells [4]): 5 µM
concentration at which accumulation of cells in sub-G1 phase became apparent (LNCaP cells [5]): 5 µM
inhibition of A375 colony formation (A375 cells [6]; 2 μM): effectively inhibit
inhibition of A375 colony formation (A375 cells [6]; 100 μM): completely inhibited
body weight change during the experiment (A375 melanoma tumors; nude mice, treatment groups): no significant body weight loss

Compound: CN(C)/N=N/c1[nH]cnc1C(N)=O [DTIC, dacarbazine]
Antiproliferative activity on melanoma cell lines, in words ([1]; reference compounds, in vitro): inactive
tumor growth inhibition (A375 melanoma tumors; 60 mg/kg i.p. once daily, end of treatment, nude mice): 42%
body weight change during the experiment (A375 melanoma tumors; mouse, in vivo): no significant body weight loss

Compound: Cc1noc(-c2ccc(CSCCC(=O)O)cc2)c1NC(=O)OC(C)c1ccccc1Cl (stereo not shown) [Ki16425, reference compound]
agonist activity on LPA1, in words (LPA1): did not show agonist effect
agonist activity on LPA3, in words (LPA3): did not show agonist effect
agonist activity on LPA5, in words (LPA5): did not show agonist effect

Compound: (2RS,4R)-3-Acetyl-2-(4-acetylamino-phenyl)-thiazolidine-4-carboxylic acid hexadecylamide [Compound 4]
IC50 (B16-F1 cells): 15000 ± 800 nM
IC50 (A375 cells [7]): 12600 ± 500 nM
IC50 (WM-164 cells): 20400 ± 800 nM
IC50 [8]: 57700 ± 1300 nM
IC50 [1, 12]: 16000 nM
Ratio = (IC50 of fibroblast cell)/(the average IC50 of melanoma cell lines) [1]: 3.6
IC50 (DU 145 cells; SRB, 96 h, Table 2): 14900 ± 2200 nM
IC50 (PC-3 cells; SRB, 96 h, Table 2): 9000 ± 1300 nM
IC50 (LNCaP cells [2]; SRB, Table 2): 10600 ± 600 nM
IC50 (PPC-1 cells; SRB, 96 h, Table 2): 6800 ± 800 nM
IC50 [9]: 10300 nM
Ratio = (IC50 of RH7777 cell)/(average IC50 of prostate cell lines) [9]: 1.3

The next lines start with results.

IC50 (DU 145 cells; Homo sapiens, DU-145, 96 h): 1700 ± 100 nM
IC50 (PC-3 cells; Homo sapiens, PC-3, 96 h): 1800 ± 100 nM
IC50 (LNCaP cells [2]; Homo sapiens, LNCaP): 800 ± 100 nM
IC50 (PPC-1 cells; Homo sapiens, PPC-1, 96 h): 400 ± 100 nM
Compound: CCCCCCCCCCCCCCCCNC(=O)[C@@H]1CSC(c2cc(OC)c(OC)c(OC)c2)N1 (mixture of isomers) [Compound 3ad, (2RS,4R)-2-(3,4,5-Trimethoxy-phenyl)-thiazolidine-4-carboxylic acid hexadecylamide]
IC50 [1, 10]: 1200 nM
IC50 (RH7777 cells): 7200 ± 100 nM
concentration at which accumulation of cells in sub-G1 phase became apparent (A375 cells [4]): 5 µM
concentration at which accumulation of cells in sub-G1 phase became apparent (LNCaP cells [5]): 5 µM
antagonist activity on LPA1, in words (LPA1; [11]): did not exhibit any dose-dependent antagonist activity
agonist activity on LPA1, in words (LPA1): did not exhibit any dose-dependent agonist activity
antagonist activity on LPA3, in words (LPA3; [11]): did not exhibit any dose-dependent antagonist activity
agonist activity on LPA3, in words (LPA3): did not exhibit any dose-dependent agonist activity
antagonist activity on LPA5, in words (LPA5; [11]): did not exhibit any dose-dependent antagonist activity
agonist activity on LPA5, in words (LPA5): did not exhibit any dose-dependent agonist activity
inhibition of A375 colony formation (A375 cells [6]; 2 μM): effectively inhibit
inhibition of A375 colony formation (A375 cells [6]; 20 μM): almost completely inhibited
inhibition of A375 colony formation (A375 cells [6]; 100 μM): completely inhibited

IC50 (B16-F1 cells): 18900 ± 1300 nM
IC50 (A375 cells [7]): 20600 ± 2100 nM
IC50 (WM-164 cells): 10700 ± 900 nM
IC50 (DU 145 cells; SRB, 96 h, Table 2): 3900 ± 400 nM
IC50 (PC-3 cells; SRB, 96 h, Table 2): 3700 ± 200 nM
IC50 (LNCaP cells [2]; SRB, Table 2): 1800 ± 100 nM
IC50 (PPC-1 cells; SRB, 96 h, Table 2): 800 ± 100 nM
IC50 [9]: 2600 nM
Ratio = (IC50 of RH7777 cell)/(average IC50 of prostate cell lines) [9]: 3.6
Compound: (2RS,4R)-2-(4-Acetylamino-phenyl)-thiazolidine-4-carboxylic acid (1-methyl-octadecyl)-amide [Compound 3ia]
IC50 [8]: > 100000 nM
fold decrease in potency compared with 1b, melanoma cells ([1]; from average IC50): 9.3 fold
IC50 [1, 12]: 16700 nM
fold decrease in potency compared with 1b, prostate cancer cells ([9]; from average IC50): 2.4 fold

IC50 (B16-F1 cells): 3900 ± 300 nM
IC50 (A375 cells [7]): 2100 ± 100 nM
IC50 (WM-164 cells): 1700 ± 100 nM
IC50 (DU 145 cells; SRB, 96 h, Table 2): 1900 ± 300 nM
IC50 (PC-3 cells; SRB, 96 h, Table 2): 2100 ± 100 nM
IC50 (LNCaP cells [2]; SRB, Table 2): 3500 ± 700 nM
IC50 (PPC-1 cells; SRB, 96 h, Table 2): 1600 ± 100 nM
IC50 [9]: 2300 nM
Ratio = (IC50 of RH7777 cell)/(average IC50 of prostate cell lines) [9]: 2.4
Compound: (2RS,4R)-2-(4-Acetylamino-phenyl)-thiazolidine-4-carboxylic acid-(9H-fluoren-2-yl)-amide [Compound 3id]
IC50 [8]: 28900 ± 1000 nM
IC50 [1, 12]: 2600 nM
Ratio = (IC50 of fibroblast cell)/(the average IC50 of melanoma cell lines) [1]: 11.3
